Test results from ChEMBL document CHEMBL4616603, “Luciferase-based HMG-CoA reductase degradation assay for activity and selectivity profiling of oxy(lano)sterols” (Bioorg Med Chem, 2020).
Calls of active or inactive are those of the source. The calls are words filed in the database; no cut-off is given here.

What was measured:
Format in all cases: cell-based
[1] = molecular target: T1, Sterol regulatory element-binding protein 1 (Homo sapiens) (UniProt P36956); experiment: Inhibition of SREBP (unknown origin) expressed in HEK293 cells assessed as reduction in LDLr promotor activity after 24 hrs by luciferase reporter assay
T1 sequence (whole entry): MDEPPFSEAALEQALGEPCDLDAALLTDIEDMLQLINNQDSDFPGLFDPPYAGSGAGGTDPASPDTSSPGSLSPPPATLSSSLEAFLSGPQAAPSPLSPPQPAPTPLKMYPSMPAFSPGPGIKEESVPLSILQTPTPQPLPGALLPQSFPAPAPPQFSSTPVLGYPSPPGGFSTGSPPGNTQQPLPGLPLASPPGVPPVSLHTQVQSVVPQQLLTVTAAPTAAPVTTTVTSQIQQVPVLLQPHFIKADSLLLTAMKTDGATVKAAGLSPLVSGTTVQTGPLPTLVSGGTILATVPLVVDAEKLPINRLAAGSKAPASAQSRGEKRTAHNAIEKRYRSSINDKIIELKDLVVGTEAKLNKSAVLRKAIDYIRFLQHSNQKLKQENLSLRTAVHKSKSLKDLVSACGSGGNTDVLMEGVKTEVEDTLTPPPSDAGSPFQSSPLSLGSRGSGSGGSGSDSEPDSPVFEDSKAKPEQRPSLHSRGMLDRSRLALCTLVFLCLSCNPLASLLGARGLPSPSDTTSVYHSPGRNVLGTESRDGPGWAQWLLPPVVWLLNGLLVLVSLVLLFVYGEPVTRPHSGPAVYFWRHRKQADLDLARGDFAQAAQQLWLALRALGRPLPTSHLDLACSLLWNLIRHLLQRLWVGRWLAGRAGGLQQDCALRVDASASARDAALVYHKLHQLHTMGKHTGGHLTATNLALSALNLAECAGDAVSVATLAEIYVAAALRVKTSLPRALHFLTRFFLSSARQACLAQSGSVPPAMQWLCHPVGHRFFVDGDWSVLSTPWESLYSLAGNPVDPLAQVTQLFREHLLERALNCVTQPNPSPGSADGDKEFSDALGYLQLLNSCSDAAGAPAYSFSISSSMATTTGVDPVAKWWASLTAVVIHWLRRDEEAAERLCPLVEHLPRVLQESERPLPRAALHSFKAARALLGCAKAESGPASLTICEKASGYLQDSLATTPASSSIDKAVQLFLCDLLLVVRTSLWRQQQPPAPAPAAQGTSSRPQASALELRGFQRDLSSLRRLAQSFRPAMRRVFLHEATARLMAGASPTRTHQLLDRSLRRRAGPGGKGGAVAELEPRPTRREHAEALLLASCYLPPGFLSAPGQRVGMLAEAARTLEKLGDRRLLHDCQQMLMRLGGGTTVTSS
Procedure, shortened: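 HEK293 cells transiently co-transfected with pGL4-LDLr-luciferase and pCMV-beta-galactosidase. After 24 h the medium was changed to DMEM with 10% LPDS, compounds were added, and culture continued for 24 h. Luciferase was read and normalized to beta-galactosidase activity. Mean ± SD, n = 3.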

[2] = molecular target: T2, 3-hydroxy-3-methylglutaryl-coenzyme A reductase (Homo sapiens) (UniProt P04035); experiment: (§1) Induction of human HMGCR-dCat-ELuc degradation expressed in HEK293 cells assessed as reduction in luciferase activity after 4 hrs by luciferase reporter assay
T2 sequence (whole entry): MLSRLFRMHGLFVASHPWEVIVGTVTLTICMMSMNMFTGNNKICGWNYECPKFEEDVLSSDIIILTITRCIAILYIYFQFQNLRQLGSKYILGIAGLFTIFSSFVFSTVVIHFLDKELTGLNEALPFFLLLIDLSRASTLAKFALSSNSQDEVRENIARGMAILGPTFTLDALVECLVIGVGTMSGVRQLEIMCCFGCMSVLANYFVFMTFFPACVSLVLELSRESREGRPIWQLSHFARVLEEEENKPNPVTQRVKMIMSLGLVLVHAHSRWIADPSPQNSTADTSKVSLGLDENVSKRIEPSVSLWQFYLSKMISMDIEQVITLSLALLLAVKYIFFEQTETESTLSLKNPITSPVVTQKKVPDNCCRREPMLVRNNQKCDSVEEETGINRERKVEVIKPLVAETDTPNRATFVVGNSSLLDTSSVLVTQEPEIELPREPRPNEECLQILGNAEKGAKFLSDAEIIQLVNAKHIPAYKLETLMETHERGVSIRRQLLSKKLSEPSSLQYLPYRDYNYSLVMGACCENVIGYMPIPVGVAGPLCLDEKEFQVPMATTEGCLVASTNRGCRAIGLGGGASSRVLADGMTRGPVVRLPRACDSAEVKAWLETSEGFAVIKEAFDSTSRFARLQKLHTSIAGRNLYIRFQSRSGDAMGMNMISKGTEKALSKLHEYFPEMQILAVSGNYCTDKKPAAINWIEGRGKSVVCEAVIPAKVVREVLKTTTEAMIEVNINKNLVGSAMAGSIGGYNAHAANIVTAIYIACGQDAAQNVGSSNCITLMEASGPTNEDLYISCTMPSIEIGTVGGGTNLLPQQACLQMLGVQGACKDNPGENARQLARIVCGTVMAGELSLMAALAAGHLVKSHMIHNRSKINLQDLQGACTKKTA
Procedure, shortened: (§2)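 HEK293 clone stably expressing HMGCR-dCat-ELuc, kept under 0.4 mg/mL G418 and picked from limiting-dilution clones. Cells exposed to compound for 4 h, then luciferase activity read as a measure of reporter protein level. Compounds came from 10 mM DMSO stocks (ethanol stock for 25HC). SD of triplicate experiments.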

[3] = molecular target: T2, 3-hydroxy-3-methylglutaryl-coenzyme A reductase (Homo sapiens); experiment: Induction of human HMGCR-dCat-ELuc degradation expressed in HEK293 cells assessed as reduction in luciferase activity measured after 8 hrs by luciferase reporter assay
Procedure, shortened: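 Stable HEK293 clone expressing HMGCR-dCat-ELuc, selected with 0.4 mg/mL G418 and isolated by limiting dilution. Cells were given graded compound concentrations without TAK-475 for 8 h. HMGCR-dCat-ELuc level was read as luciferase activity. Data are mean and SD.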

[4] = molecular target: T2, 3-hydroxy-3-methylglutaryl-coenzyme A reductase (Homo sapiens); experiment: Induction of human HMGCR-dCat-ELuc degradation expressed in HEK293 cells assessed as reduction in luciferase activity measured after 8 hrs in presence of SQS inhibitor TAK-475 by luciferase reporter assay
Procedure, shortened: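 Stable HEK293 HMGCR-dCat-ELuc clone (G418-selected, single clone) was given graded compound concentrations together with 10 µM TAK-475 (SQS inhibitor) for 8 h. The read-out was luciferase activity. Data are mean and SD of biological replicates, n = 4.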

[5] = molecular target: T3, 3-hydroxy-3-methylglutaryl-coenzyme A reductase (Homo sapiens, UniProt P04035); experiment: as §1; procedure, shortened: as §2
T3 sequence (P04035 whole entry): T2 sequence (whole entry)

[6] = molecular target: T2, 3-hydroxy-3-methylglutaryl-coenzyme A reductase (Homo sapiens); experiment: Induction of human HMGCR-dCat-ELuc degradation expressed in HEK293 cells assessed as reduction in luciferase activity after 8 hrs by luciferase reporter assay
Procedure, shortened: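 Stable HMGCR-dCat-ELuc HEK293 clone (G418 0.4 mg/mL selection) treated for 8 h, then assayed for luciferase activity. In some runs, cells were co-treated with the SQS inhibitor TAK-475 at 10 µM. Mean and SD from biological replicates (n = 4 or 8).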

[7] = molecular target: T2, 3-hydroxy-3-methylglutaryl-coenzyme A reductase (Homo sapiens); experiment: Induction of human HMGCR-dCat-ELuc degradation expressed in HEK293 cells assessed as reduction in luciferase activity at 10 uM measured at <4 hrs in presence of VCP inhibitor CB5083 by luciferase reporter assay
Procedure, shortened: (§3)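 Time-course degradation assay in the stable HMGCR-dCat-ELuc HEK293 line. Compound at 10 µM, alone or together with the VCP inhibitor CB5083 at 10 µM, for the indicated times. Reporter level read by luciferase activity.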

[8] = molecular target: T2, 3-hydroxy-3-methylglutaryl-coenzyme A reductase (Homo sapiens); experiment: Induction of human HMGCR-dCat-ELuc degradation expressed in HEK293 cells assessed as reduction in luciferase activity at 10 uM measured at <4 hrs by luciferase reporter assay; procedure, shortened: as §3

Compound	inhibition [1]	Activity [2]	other results
CC(C)CCC[C@@H](C)[C@H]1CC[C@@]2(C)C3=C(C(=O)C[C@]12C)[C@@]1(C)CC[C@H](O)C(C)(C)[C@@H]1CC3=O	inactive	Active	–
CC(C)CCC[C@@H](C)[C@H]1CC[C@H]2[C@@H]3CC=C4C(C)(C)[C@@H](O)CC[C@]4(C)[C@H]3CC[C@]12C	inactive	inactive	–
C[C@H](CCCO)[C@H]1CC[C@@]2(C)C3=C(CC[C@]12C)[C@@]1(C)CC[C@H](O)C(C)(C)[C@@H]1CC3	inactive	Active	–
C[C@H](CCCC(C)(C)O)[C@H]1CC[C@H]2[C@@H]3C[C@@H](O)[C@@]4(O)C[C@@H](O)CC[C@]4(C)[C@H]3CC[C@]12C	inactive	Active	–
CC(=O)N1CCN(c2ccc(OCC3COC(Cn4ccnc4)(c4ccc(Cl)cc4Cl)O3)cc2)CC1 (stereo not drawn)	–	–	Activity [3]: Dose-dependent effect; Activity [4]: inactive
CC(C)CCC[C@@H](C)[C@H]1CC[C@@]2(C)C3=C(CC[C@]12C)[C@@]1(C)CC[C@H](O)C(C)(C)[C@@H]1CC3	inactive	inactive	–
CC(C)CCC[C@@H](C)[C@H]1CC[C@H]2[C@@H]3CC=C4C[C@@H](O)CC[C@]4(CO)[C@H]3CC[C@]12C	inactive	inactive	–
C[C@H](CCCC(C)(C)O)[C@H]1CC[C@H]2[C@@H]3CC=C4C[C@@H](O)CC[C@]4(C)[C@H]3CC[C@]12C	Active	Dose-dependent effect	EC50 [5]: 630 nM
COc1cccc([C@H]2O[C@H](CC(=O)N3CCC(CC(=O)O)CC3)C(=O)N(CC(C)(C)COC(C)=O)c3ccc(Cl)cc32)c1OC	–	–	Activity [6]: inactive
C[C@H](CCCC(C)(C)O)[C@H]1CC[C@H]2[C@@H]3CCC4=CC(=O)CC[C@]4(C)[C@H]3CC[C@]12C	Active	inactive	–
CC(C)CCC[C@@H](C)[C@H]1CC[C@H]2[C@@H]3C[C@@H](O)[C@@]4(O)C[C@@H](O)CC[C@]4(C)[C@H]3CC[C@]12C	inactive	Active	–
C[C@H](CCCC(C)(C)O)[C@H]1CC[C@@]2(C)C3=C(CC[C@]12C)[C@@]1(C)CC[C@H](O)C(C)(C)[C@@H]1CC3	Active	Active	–
CC(C)OP(=O)(OC(C)C)C(Cc1cc(C(C)(C)C)c(O)c(C(C)(C)C)c1)P(=O)(OC(C)C)OC(C)C [APOMINE]	inactive	Dose-dependent effect	EC50 [5]: 470 nM; Activity [7]: inactive; Activity [8]: Active
C[C@H](CCC(O)C(C)(C)O)[C@H]1CC[C@@]2(C)C3=C(CC[C@]12C)[C@@]1(C)CC[C@H](O)C(C)(C)[C@@H]1CC3 (stereo partly drawn)	Active	Active	–
C[C@H](CCC1OC1(C)C)[C@H]1CC[C@@]2(C)C3=C(CC[C@]12C)[C@@]1(C)CC[C@H](O)C(C)(C)[C@@H]1CC3 (stereo partly drawn)	Active	Active	–
